Data reported in ChEMBL document CHEMBL3091458, “Design, synthesis, and biological evaluation of 1,2,4-triazole bearing 5-substituted biphenyl-2-sulfonamide derivatives as potential antihypertensive candidates” (Bioorg Med Chem, 2013).

Legend:
[1] = Displacement of [125I]-Ang-2 from AT2 receptor in porcine myometrial membranes after 1.5 hrs; assay type: cell membranes, Sus scrofa
Summary of the method: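 Membranes were made from porcine uteri (myometrium). AT1 binding was blocked by adding losartan. [125I]Ang II binding ran in 50 mM Tris-HCl pH 7.4 with 100 mM NaCl, 10 mM MgCl2, 1 mM EDTA, 0.025% bacitracin and 0.2% BSA, at 25 °C for 1.5 h. Bound ligand was caught on GF/C filters, washed with cold Tris and gamma-counted. IC50 was the concentration displacing 50% of specific binding. Run in triplicate.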

[2] = Displacement of [125I]-Ang-2 from AT1 receptor in rat liver membranes after 1.5 hrs; assay type: cell membranes, Membrane
[3] = tested on: Rattus norvegicus; experiment: Toxicity in renal spontaneously hypertensive rat model assessed as reduction of heart rate at 20 mg/kg, po measured at 1 hr by tail-cuff method relative to control; assay type: organism-based; design: dose 20 mg/kg, route oral; settings: in vivo
Summary of the method: (§1)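 Spontaneously hypertensive rats were dosed orally with the test agent at 20 mg/kg, with a saline-dosed control group. SAP, DAP, MAP and heart rate were recorded before dosing and at 1, 2, 4, 6 and 8 h after. Change was taken as the post-dose value minus the pre-dose value. Significance was judged against the control at p < 0.1 and p < 0.05.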

[4] = tested on: Rattus norvegicus; experiment: Antihypertensive activity in renal spontaneously hypertensive rat model assessed as reduction of systolic arterial pressure at 20 mg/kg, po measured at 1 hr by tail-cuff method relative to control; assay type: functional, Artery; summary of the method: as §1
[5] = tested on: Rattus norvegicus; experiment: Antihypertensive activity in renal spontaneously hypertensive rat model assessed as reduction of systolic arterial pressure at 20 mg/kg, po measured at 8 hrs by tail-cuff method relative to control; assay type: functional, Artery; summary of the method: as §1
[6] = tested on: Rattus norvegicus; experiment: Antihypertensive activity in renal spontaneously hypertensive rat model assessed as reduction of systolic arterial pressure at 20 mg/kg, po measured at 6 hrs by tail-cuff method relative to control; assay type: functional, Artery; summary of the method: as §1
[7] = tested on: Rattus norvegicus; experiment: Antihypertensive activity in renal spontaneously hypertensive rat model assessed as reduction of systolic arterial pressure at 20 mg/kg, po measured at 4 hrs by tail-cuff method relative to control; assay type: functional, Artery; summary of the method: as §1
[8] = tested on: Rattus norvegicus; experiment: Antihypertensive activity in renal spontaneously hypertensive rat model assessed as reduction of mean arterial pressure at 20 mg/kg, po measured at 8 hrs by tail-cuff method relative to control; assay type: functional, Artery; summary of the method: as §1
[9] = tested on: Rattus norvegicus; experiment: Antihypertensive activity in renal spontaneously hypertensive rat model assessed as reduction of diastolic arterial pressure at 20 mg/kg, po measured at 1 hr by tail-cuff method relative to control; assay type: functional, Artery; summary of the method: as §1
[10] = tested on: Rattus norvegicus; experiment: Toxicity in renal spontaneously hypertensive rat model assessed as reduction of heart rate at 20 mg/kg, po measured at 4 hrs by tail-cuff method relative to control; assay type: organism-based; design: dose 20 mg/kg, route oral; settings: in vivo; summary of the method: as §1
[11] = tested on: Rattus norvegicus; experiment: Antihypertensive activity in renal spontaneously hypertensive rat model assessed as reduction of mean arterial pressure at 20 mg/kg, po measured at 6 hrs by tail-cuff method relative to control; assay type: functional, Artery; summary of the method: as §1
[12] = tested on: Rattus norvegicus; experiment: Antihypertensive activity in renal spontaneously hypertensive rat model assessed as reduction of diastolic arterial pressure at 20 mg/kg, po measured at 8 hrs by tail-cuff method relative to control; assay type: functional, Artery; summary of the method: as §1
[13] = tested on: Rattus norvegicus; experiment: Antihypertensive activity in renal spontaneously hypertensive rat model assessed as reduction of diastolic arterial pressure at 20 mg/kg, po measured at 2 hrs by tail-cuff method relative to control; assay type: functional, Artery; summary of the method: as §1
[14] = tested on: Rattus norvegicus; experiment: Antihypertensive activity in renal spontaneously hypertensive rat model assessed as reduction of mean arterial pressure at 20 mg/kg, po measured at 4 hrs by tail-cuff method relative to control; assay type: functional, Artery; summary of the method: as §1
[15] = tested on: Rattus norvegicus; experiment: Antihypertensive activity in renal spontaneously hypertensive rat model assessed as reduction of diastolic arterial pressure at 20 mg/kg, po measured at 4 hrs by tail-cuff method relative to control; assay type: functional, Artery; summary of the method: as §1
[16] = tested on: Rattus norvegicus; experiment: Toxicity in renal spontaneously hypertensive rat model assessed as reduction of heart rate at 20 mg/kg, po measured at 2 hrs by tail-cuff method relative to control; assay type: organism-based; design: dose 20 mg/kg, route oral; settings: in vivo; summary of the method: as §1
[17] = tested on: Rattus norvegicus; experiment: Antihypertensive activity in renal spontaneously hypertensive rat model assessed as reduction of systolic arterial pressure at 20 mg/kg, po measured at 2 hrs by tail-cuff method relative to control; assay type: functional, Artery; summary of the method: as §1
[18] = tested on: Rattus norvegicus; experiment: Antihypertensive activity in renal spontaneously hypertensive rat model assessed as reduction of diastolic arterial pressure at 20 mg/kg, po measured at 6 hrs by tail-cuff method relative to control; assay type: functional, Artery; summary of the method: as §1
[19] = tested on: Rattus norvegicus; experiment: Toxicity in renal spontaneously hypertensive rat model assessed as reduction of heart rate at 20 mg/kg, po measured at 8 hrs by tail-cuff method relative to control; assay type: organism-based; design: dose 20 mg/kg, route oral; settings: in vivo; summary of the method: as §1
[20] = tested on: Rattus norvegicus; experiment: Antihypertensive activity in renal spontaneously hypertensive rat model assessed as reduction of mean arterial pressure at 20 mg/kg, po measured at 1 hr by tail-cuff method relative to control; assay type: functional, Artery; summary of the method: as §1
[21] = tested on: Rattus norvegicus; experiment: Toxicity in renal spontaneously hypertensive rat model assessed as reduction of heart rate at 20 mg/kg, po measured at 6 hrs by tail-cuff method relative to control; assay type: organism-based; design: dose 20 mg/kg, route oral; settings: in vivo; summary of the method: as §1
[22] = tested on: Rattus norvegicus; experiment: Antihypertensive activity in renal spontaneously hypertensive rat model assessed as reduction of mean arterial pressure at 20 mg/kg, po measured at 2 hrs by tail-cuff method relative to control; assay type: functional, Artery; summary of the method: as §1

| Structure (SMILES) | IC50 [1] [µM] | IC50 [2] [µM] | other results |
| --- | --- | --- | --- |
| Cc1ccc(C(=O)NS(=O)(=O)c2ccc(CC(C)C)cc2-c2ccc(Cn3cncn3)cc2)cc1 | > 10 | > 10 | – |
| CCCCOC(=O)NS(=O)(=O)c1ccc(CC(C)C)cc1-c1ccc(NCC)cc1 | > 10 | > 10 | – |
| CCCCOC(=O)NS(=O)(=O)c1ccc(CC(C)C)cc1-c1ccc(NC)cc1 | > 10 | > 10 | – |
| CCCCOC(=O)NS(=O)(=O)c1sc(CC(C)C)cc1-c1ccc(Cn2ccnc2)cc1 [BULOXIBUTID] | 0.0004 | > 10 | – |
| CCN(CC)Cc1ccc(S(=O)(=O)NC(=O)OCc2ccccc2)c(-c2ccc(Cn3cncn3)cc2)c1 | > 10 | > 10 | – |
| CCCCOC(=O)NS(=O)(=O)c1ccc(CC(C)C)cc1-c1ccc(N)cc1 | > 10 | > 10 | – |
| CCCCc1nc(Cl)c(CO)n1Cc1ccc(-c2ccccc2-c2nnn[nH]2)cc1 [LOSARTAN] | > 10 | 0.085 | Activity [3]: -2 bpm; Activity [4]: -2.8 mmHg; Activity [5]: -14.02 mmHg; Activity [6]: -20.23 mmHg; Activity [7]: -15.55 mmHg; Activity [8]: -14.55 mmHg; Activity [9]: -7.76 mmHg; Activity [10]: -10.57 bpm; Activity [11]: -19.12 mmHg; Activity [12]: -13.09 mmHg; Activity [13]: -8.96 mmHg; Activity [14]: -15.13 mmHg; Activity [15]: -14.25 mmHg; Activity [16]: -7.1 bpm; Activity [17]: -5.21 mmHg; Activity [18]: -17.58 mmHg; Activity [19]: -13.2 bpm; Activity [20]: -3.05 mmHg; Activity [21]: -14.05 bpm; Activity [22]: -7.33 mmHg |

More lines, main results first:

| IC50 [1] [µM] | IC50 [2] [µM] | Structure (SMILES) | other results |
| --- | --- | --- | --- |
| 0.068 | > 10 | CCC(=O)NS(=O)(=O)c1ccc(CC(C)C)cc1-c1ccc(Cn2cncn2)cc1 | – |
| 0.106 | > 10 | CCCCC(=O)NS(=O)(=O)c1ccc(C)cc1-c1ccc(Cn2cncn2)cc1 | – |
| 0.17 | > 10 | COc1ccc(S(=O)(=O)NC(=O)OC(C)(C)C)c(-c2ccc(Cn3cncn3)cc2)c1 | – |
| 0.036 | > 10 | CCOC(=O)NS(=O)(=O)c1ccc(OC)cc1-c1ccc(Cn2cncn2)cc1 | – |
| > 10 | > 10 | CC(C)Cc1ccc(S(=O)(=O)NC(=O)OCc2ccccc2)c(-c2ccc(Cn3cncn3)cc2)c1 | – |
| 0.099 | > 10 | CCCCC(=O)NS(=O)(=O)c1ccc(OC)cc1-c1ccc(Cn2cncn2)cc1 | – |
| 0.223 | > 10 | CCC(=O)NS(=O)(=O)c1ccc(C)cc1-c1ccc(Cn2cncn2)cc1 | – |
| 0.184 | > 10 | CCC(=O)NS(=O)(=O)c1ccc(OC)cc1-c1ccc(Cn2cncn2)cc1 | – |
